Assay results from paper PMC5164959 (Biochemical pharmacology, 2016).
“And” between values parts separate entries of the source, which are not always exact repeats. Equal values may be shown once.

Key:
PKC [1] = assay: PKC activation: phosphorylation of PKC substrates by western blot in HeLa cells; format: cell-based, human
Procedure, shortened: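 HeLa cells were grown in DMEM with 5% FBS and treated 30 min with 4 or 40 μM test compound or 100 nM PMA, with or without 1 h pretreatment with 500 nM bisindolylmaleimide II. In separate runs, a 5-HT2AR agonist (10 μM, 6 h) was given with or without 40 μM antagonist. Lysates (50 μg) were immunoblotted for phospho-(Ser) PKC substrates; four independent experiments were quantified.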

DGKα [2] = molecular target: T1, DGKα (Rattus norvegicus, UniProt P51556); assay: Kinase assay with purified DGKα and PC:DAG:PS liposomes; format: biochemical; details: for Vmax (ATP): ATP-dependent activity, 5 mol% DAG; for Vmax (DAG): DAG-dependent activity, 1 mM ATP; for Decrease of Vmax of purified DGKα: 0.5 mol% drug
T1 sequence (P51556 whole entry): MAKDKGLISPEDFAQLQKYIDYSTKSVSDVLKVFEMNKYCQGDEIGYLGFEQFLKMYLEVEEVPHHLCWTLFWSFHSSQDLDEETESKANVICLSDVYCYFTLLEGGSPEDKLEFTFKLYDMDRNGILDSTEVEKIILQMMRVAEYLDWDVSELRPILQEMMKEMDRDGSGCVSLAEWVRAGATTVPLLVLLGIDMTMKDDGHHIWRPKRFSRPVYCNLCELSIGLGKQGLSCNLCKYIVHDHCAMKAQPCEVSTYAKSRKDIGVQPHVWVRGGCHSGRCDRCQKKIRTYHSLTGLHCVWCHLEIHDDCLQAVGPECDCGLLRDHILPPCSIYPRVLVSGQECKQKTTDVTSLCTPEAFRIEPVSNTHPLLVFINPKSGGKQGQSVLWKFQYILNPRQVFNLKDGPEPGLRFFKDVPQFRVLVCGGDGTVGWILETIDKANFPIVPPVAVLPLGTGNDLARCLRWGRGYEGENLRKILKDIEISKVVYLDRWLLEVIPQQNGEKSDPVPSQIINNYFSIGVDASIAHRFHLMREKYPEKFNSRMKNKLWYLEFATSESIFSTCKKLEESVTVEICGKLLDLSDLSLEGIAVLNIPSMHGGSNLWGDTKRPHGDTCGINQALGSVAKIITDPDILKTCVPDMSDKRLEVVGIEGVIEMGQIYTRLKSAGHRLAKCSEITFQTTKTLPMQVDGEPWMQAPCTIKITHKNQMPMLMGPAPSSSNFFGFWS
Procedure, shortened: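 Rat FLAG-DGKα was expressed in HeLa cells by adenovirus (72 h) and purified on FLAG M2 beads. Reactions contained buffer B (MOPS pH 7.5), 1 mM CaCl2, 1 mM DTT and 4.75 mM PC:PS:DAG liposomes (5 mol% DAG), with test compound built into the liposomes at 0.5 or 2.0 mol% or added from DMSO. Reactions with [γ32P]-ATP ran 15 min at 25°C. Km and Vmax came from Michaelis-Menten non-linear regression.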

DGKα [3] = molecular target: T1, DGKα; assay: Kinase assay with HEK 293T cell homogenate over-expressing DGKα; format: biochemical
Procedure, shortened: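 Each reaction held 5 μg homogenate protein, 2 mM extruded PC:PS:DAG liposomes (10 mol% dioleoyl, dioctanoyl or stearoyl-arachidonoyl DAG), buffer B, 1 mM DTT, 1 mM CaCl2 and 1 mM [γ32P]-ATP, run 20 min at 30°C. Test compounds came from DMSO stocks. 32P-PA was counted, normalized to GFP lysate and to DMSO control; IC50 from log[inhibitor] versus normalized response.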

DGKβ = DGKβ (Rattus norvegicus, UniProt P49621); assay: Kinase assay with HEK 293T cell homogenate over-expressing DGKβ; format: biochemical; details: 20 μM inhibitor, dioleoyl DAG liposomes
Procedure, shortened: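 Reactions contained 5 μg homogenate, 2 mM liposomes (10 mol% dioleoyl DAG, 40 mol% PS, 50 mol% PC), buffer B, 1 mM DTT, 1 mM CaCl2 and [γ32P]-ATP, 20 min at 30°C. Test compound was added from DMSO. Organic-phase 32P was counted and expressed as percent of DMSO control after subtracting the GFP-lysate background.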

DGKδ = DGKδ (Homo sapiens, UniProt Q16760); assay: Kinase assay with HEK 293T cell homogenate over-expressing DGKδ; format: biochemical; details: 20 μM inhibitor, dioleoyl DAG liposomes
Procedure, shortened: (§1)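 Reactions without CaCl2 contained 5 μg homogenate, 2 mM liposomes (10 mol% dioleoyl DAG, 40 mol% PS, 50 mol% PC), buffer B, 1 mM DTT and [γ32P]-ATP, 20 min at 30°C. Test compound was added from DMSO. Extracted 32P-lipid was counted, GFP-lysate normalized, and expressed as percent of DMSO control.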

DGKι = DGKι (Homo sapiens, UniProt O75912); assay: Kinase assay with HEK 293T cell homogenate over-expressing DGKι; format: biochemical
Chain of DGKι (O75912 1-1065 isoform O75912-1): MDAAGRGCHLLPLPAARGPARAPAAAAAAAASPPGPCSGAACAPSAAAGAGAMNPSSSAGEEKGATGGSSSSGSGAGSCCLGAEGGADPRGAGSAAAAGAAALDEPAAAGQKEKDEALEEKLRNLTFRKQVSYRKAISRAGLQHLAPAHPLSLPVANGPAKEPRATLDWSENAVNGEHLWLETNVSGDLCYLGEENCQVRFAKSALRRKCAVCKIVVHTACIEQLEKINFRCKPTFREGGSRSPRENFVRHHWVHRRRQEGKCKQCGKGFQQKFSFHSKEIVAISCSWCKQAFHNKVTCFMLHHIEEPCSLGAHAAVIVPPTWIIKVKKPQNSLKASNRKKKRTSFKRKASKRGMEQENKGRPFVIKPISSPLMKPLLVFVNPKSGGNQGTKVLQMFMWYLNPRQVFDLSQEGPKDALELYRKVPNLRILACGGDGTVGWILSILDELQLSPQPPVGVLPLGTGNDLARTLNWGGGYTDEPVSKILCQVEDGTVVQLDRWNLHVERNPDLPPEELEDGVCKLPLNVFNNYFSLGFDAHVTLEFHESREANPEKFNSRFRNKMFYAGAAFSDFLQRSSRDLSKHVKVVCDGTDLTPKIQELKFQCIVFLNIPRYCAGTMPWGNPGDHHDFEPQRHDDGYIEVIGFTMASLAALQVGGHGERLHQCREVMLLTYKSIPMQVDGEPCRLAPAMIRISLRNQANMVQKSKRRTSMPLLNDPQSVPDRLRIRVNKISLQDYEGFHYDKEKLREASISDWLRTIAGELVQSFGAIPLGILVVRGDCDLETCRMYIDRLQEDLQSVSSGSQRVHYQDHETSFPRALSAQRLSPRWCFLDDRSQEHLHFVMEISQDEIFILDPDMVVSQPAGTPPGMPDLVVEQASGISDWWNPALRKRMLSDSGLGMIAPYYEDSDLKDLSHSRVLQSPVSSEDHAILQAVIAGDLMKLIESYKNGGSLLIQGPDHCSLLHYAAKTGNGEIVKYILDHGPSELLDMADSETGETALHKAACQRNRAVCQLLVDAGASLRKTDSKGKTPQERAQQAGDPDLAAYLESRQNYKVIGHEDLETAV

DGKθ = DGKθ (Homo sapiens, UniProt P52824); assay: Kinase assay with HEK 293T cell homogenate over-expressing DGKθ; format: biochemical; details: 20 μM inhibitor, dioleoyl DAG liposomes
Procedure, shortened: as §1

PKC [4] = assay: PKC activation: phosphorylation of PKC substrates by western blot in U87 cells; format: cell-based, human; details: treatment for 30 min
Procedure, shortened: (§2)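 Glioblastoma cells were treated 30 min with 4 or 40 μM test compound or 100 nM PMA, with or without 1 h pretreatment with 500 nM bisindolylmaleimide II. Cleared Triton lysates (50 μg) were run on 8.75% SDS-PAGE and probed with phospho-(Ser) PKC substrate antibody, detected by alkaline phosphatase chemiluminescence. Three independent experiments were quantified.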

PKC [5] = assay: PKC activation: phosphorylation of PKC substrates by western blot in U251 cells; format: cell-based, human; details: treatment for 30 min
Procedure, shortened: as §2

[6] = cited from earlier work
5-HT1A = molecular target: T2, 5-HT1A (Homo sapiens, UniProt P08908); assay: Radioligand competition binding assay
T2 sequence (P08908 1-422): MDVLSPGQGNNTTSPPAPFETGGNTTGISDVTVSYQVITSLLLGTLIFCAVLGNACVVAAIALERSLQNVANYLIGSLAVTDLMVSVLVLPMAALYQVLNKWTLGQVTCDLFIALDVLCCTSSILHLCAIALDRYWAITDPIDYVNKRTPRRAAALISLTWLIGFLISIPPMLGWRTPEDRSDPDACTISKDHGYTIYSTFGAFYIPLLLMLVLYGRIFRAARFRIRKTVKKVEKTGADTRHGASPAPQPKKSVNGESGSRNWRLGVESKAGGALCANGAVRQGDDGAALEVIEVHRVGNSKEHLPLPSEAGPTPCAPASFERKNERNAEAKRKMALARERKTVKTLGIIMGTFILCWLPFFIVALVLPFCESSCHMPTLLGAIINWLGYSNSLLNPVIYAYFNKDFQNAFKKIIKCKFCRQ

5-HT1B = 5-HT1B (Homo sapiens, UniProt P28222); assay: Radioligand competition binding assay; details: read-out: Percent Inhibition of Binding 5-HT1B
Procedure, shortened: (§3)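 Run by the NIMH PDSP as radioligand competition binding assays. The primary screen used 10 μM test compound and reported mean percent inhibition of radioligand binding (n=4); above 50% counted as significant. At those receptors, IC50 values came from non-linear regression of competition binding isotherms and were converted to Ki with the Cheng-Prusoff equation.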

5-HT1D [7] = molecular target: T3, 5-HT1D (Homo sapiens, UniProt P28221); assay: Radioligand competition binding assay
T3 sequence (P28221 whole entry, species assumed): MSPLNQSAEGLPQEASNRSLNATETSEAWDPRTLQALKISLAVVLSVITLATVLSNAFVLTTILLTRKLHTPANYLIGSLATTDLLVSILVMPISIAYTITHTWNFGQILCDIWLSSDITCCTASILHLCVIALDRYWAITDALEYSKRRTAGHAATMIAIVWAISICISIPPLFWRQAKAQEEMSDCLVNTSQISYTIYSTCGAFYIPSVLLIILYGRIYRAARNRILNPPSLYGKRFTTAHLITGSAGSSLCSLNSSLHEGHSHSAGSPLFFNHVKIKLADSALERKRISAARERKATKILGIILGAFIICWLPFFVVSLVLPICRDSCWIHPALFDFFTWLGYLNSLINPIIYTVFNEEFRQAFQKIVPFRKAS
Procedure, shortened: as §3

5-HT2A [8] = molecular target: T4, 5-HT2A (Homo sapiens, UniProt P28223); assay: Radioligand competition binding assay
T4 sequence (P28223 whole entry, species assumed): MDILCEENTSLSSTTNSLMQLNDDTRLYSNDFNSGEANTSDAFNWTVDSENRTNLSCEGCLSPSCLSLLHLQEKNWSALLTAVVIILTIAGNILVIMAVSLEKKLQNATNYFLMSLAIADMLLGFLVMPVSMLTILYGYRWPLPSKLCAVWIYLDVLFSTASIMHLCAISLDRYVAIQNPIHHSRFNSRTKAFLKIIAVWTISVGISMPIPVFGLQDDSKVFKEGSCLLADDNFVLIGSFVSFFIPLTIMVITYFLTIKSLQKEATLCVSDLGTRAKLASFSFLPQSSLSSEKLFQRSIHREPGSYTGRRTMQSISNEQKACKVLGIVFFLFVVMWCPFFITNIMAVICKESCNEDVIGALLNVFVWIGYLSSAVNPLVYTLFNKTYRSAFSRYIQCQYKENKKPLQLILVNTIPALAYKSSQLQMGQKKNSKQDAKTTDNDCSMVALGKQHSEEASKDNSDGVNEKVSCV

5-HT2B [9] = molecular target: T5, 5-HT2B (Homo sapiens, UniProt P41595); assay: Radioligand competition binding assay
T5 sequence (P41595 whole entry, species assumed): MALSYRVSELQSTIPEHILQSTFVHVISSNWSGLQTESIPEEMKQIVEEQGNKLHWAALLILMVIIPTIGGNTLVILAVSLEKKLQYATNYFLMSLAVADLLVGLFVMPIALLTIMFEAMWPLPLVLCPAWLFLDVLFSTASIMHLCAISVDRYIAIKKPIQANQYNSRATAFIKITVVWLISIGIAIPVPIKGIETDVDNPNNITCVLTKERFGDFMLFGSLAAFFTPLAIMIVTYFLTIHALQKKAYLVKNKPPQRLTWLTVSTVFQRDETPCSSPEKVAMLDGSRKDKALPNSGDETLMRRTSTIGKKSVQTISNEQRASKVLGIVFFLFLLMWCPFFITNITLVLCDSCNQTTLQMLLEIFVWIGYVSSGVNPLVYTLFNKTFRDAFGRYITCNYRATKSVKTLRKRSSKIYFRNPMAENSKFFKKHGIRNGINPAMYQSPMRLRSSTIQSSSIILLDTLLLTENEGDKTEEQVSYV

5-HT2C [10] = molecular target: T6, 5-HT2C (Homo sapiens, UniProt P28335); assay: Radioligand competition binding assay
T6 sequence (P28335 33-458): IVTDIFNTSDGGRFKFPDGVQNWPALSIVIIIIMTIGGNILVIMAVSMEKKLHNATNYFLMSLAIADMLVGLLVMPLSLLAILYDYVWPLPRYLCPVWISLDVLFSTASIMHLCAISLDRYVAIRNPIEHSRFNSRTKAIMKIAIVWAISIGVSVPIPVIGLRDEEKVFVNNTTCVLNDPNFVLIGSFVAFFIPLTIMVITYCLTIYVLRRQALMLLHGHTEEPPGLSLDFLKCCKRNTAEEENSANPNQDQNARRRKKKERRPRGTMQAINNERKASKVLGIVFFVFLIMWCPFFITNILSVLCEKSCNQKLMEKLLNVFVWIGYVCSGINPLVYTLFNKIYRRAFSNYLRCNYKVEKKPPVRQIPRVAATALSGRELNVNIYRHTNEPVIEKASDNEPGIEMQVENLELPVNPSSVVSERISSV

5-HT3 = 5-HT3 (Homo sapiens, UniProt P46098); assay: Radioligand competition binding assay; details: read-out: Percent Inhibition of Binding 5-HT3
Chain of 5-HT3 (P46098 24-478, species assumed): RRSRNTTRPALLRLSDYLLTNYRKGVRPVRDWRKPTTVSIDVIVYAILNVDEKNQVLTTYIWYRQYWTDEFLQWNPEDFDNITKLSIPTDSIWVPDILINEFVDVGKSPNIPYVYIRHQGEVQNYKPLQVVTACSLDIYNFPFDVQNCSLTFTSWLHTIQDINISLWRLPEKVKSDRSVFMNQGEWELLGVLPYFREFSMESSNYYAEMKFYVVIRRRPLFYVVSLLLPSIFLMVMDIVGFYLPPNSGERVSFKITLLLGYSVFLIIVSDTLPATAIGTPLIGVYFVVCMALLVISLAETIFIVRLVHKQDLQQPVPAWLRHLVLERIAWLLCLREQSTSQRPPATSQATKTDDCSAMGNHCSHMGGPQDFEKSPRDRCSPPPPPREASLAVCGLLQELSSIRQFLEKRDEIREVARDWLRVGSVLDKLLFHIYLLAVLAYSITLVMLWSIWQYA
Procedure, shortened: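 Run by the NIMH PDSP as a radioligand competition binding primary screen. Test compounds were applied at 10 μM, and the read-out was mean percent inhibition of radioligand binding (n=4).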

5-HT5A = 5-HT5A (Homo sapiens, UniProt P47898); assay: Radioligand competition binding assay
Chain of 5-HT5A (P47898 whole entry, species assumed): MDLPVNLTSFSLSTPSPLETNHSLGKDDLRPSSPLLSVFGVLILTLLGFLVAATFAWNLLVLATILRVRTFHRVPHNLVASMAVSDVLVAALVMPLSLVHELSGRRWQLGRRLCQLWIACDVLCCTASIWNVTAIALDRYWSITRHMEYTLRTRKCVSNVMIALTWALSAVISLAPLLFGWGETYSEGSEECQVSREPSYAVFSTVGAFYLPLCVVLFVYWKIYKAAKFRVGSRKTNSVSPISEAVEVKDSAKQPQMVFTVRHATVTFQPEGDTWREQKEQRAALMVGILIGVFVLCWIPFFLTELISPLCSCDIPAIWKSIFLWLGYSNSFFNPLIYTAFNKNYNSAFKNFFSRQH
Procedure, shortened: as §3

5-HT6 = 5-HT6 (Homo sapiens, UniProt P50406); assay: Radioligand competition binding assay
Chain of 5-HT6 (P50406 whole entry, species assumed): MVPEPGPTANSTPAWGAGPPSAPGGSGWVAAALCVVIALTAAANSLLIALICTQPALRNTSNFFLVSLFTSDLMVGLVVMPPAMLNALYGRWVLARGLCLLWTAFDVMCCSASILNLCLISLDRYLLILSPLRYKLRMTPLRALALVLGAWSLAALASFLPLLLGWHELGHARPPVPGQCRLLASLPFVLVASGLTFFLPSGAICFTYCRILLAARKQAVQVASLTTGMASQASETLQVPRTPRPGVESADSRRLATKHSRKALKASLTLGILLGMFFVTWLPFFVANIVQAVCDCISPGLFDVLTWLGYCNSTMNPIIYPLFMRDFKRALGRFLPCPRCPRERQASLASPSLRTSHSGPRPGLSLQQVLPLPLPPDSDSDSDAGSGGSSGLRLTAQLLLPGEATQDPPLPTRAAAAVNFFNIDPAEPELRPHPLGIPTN
Procedure, shortened: as §3

5-HT7 [11] = molecular target: T7, 5-HT7 (Homo sapiens, UniProt P34969); assay: Radioligand competition binding assay
T7 sequence (P34969 whole entry, species assumed): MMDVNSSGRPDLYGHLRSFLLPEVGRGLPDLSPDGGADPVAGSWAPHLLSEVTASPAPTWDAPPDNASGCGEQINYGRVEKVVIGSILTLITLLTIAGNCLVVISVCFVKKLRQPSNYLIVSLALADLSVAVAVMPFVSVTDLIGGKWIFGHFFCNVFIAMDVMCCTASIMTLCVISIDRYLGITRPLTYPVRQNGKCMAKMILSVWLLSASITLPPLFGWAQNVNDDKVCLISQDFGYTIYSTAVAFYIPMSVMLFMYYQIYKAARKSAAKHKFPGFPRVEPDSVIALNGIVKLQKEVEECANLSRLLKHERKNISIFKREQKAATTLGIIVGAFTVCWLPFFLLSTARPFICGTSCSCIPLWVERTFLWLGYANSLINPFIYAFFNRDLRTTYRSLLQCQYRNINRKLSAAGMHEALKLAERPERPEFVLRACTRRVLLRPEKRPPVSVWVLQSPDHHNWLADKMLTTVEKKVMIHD
Procedure, shortened: as §3

5-HT1D [12] = molecular target: T3, 5-HT1D; assay: Antagonist functional assay; format: cell-based; details: read-out: Percent Inhibition of Agonist Response 5-HT1D
Procedure, shortened: (§4)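 Run by the NIMH PDSP as cell-based antagonist-mode functional assays. Test compounds were applied at 10 μM. The read-out was percent inhibition of the response to an EC90 concentration of a reference agonist; that concentration was determined empirically for each receptor.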

5-HT2A [13] = molecular target: T4, 5-HT2A; assay: Antagonist functional assay; format: cell-based; details: read-out: Percent Inhibition of Agonist Response 5-HT2A
Procedure, shortened: as §4

5-HT2B [14] = molecular target: T5, 5-HT2B; assay: Antagonist functional assay; format: cell-based; details: read-out: Percent Inhibition of Agonist Response 5-HT2B
Procedure, shortened: as §4

5-HT2C [15] = molecular target: T6, 5-HT2C; assay: Antagonist functional assay; format: cell-based; details: read-out: Percent Inhibition of Agonist Response 5-HT2C
Procedure, shortened: as §4

5-HT7 [16] = molecular target: T7, 5-HT7; assay: Antagonist functional assay; format: cell-based; details: read-out: Percent Inhibition of Agonist Response 5-HT7
Procedure, shortened: as §4

5-HTRs = assay: Agonist functional assays at 5 serotonin receptors; format: cell-based; details: 5 receptors where low Ki values were observed; data not shown

COc1cc(Br)c(OC)c2c1[C@H](CN)C2 [TCB-2]
PKC activity (PKC [1]; 10 μM TCB-2 for 6 h): significant elevation of PKC activity

CN1CCCC1CCn1cc(C2=C(c3c[nH]c4ccccc34)C(=O)NC2=O)c2ccccc21 (centres unmarked) [bis, bisindolylmaleimide II]
Change in basal PKC activity (PKC [1]; 500 nM bis alone for 1 h): did not see any changes in basal PKC activity

CCCCCCCCCCCCCC(=O)O[C@@H]1[C@@H](C)[C@@]2(O)[C@@H](C=C(CO)C[C@]3(O)C(=O)C(C)=C[C@@H]23)[C@@H]2C(C)(C)[C@]12OC(C)=O [PMA, Phorbol 12-myristate 13-acetate]
Increase in phosphorylation of PKC downstream targets (PKC [1]; 100 nM PMA, 30 min): greater than 3 fold

Cc1nc2sccn2c(=O)c1CCN1CCC(=C(c2ccc(F)cc2)c2ccc(F)cc2)CC1 [ritanserin]
Vmax (ATP) (DGKα [2]; 0.5 mol% drug in liposomes): 20 ± 1 nmol/min/mg
Vmax (DAG) (DGKα [2]; 0.5 mol% drug in liposomes): 17 ± 2 nmol/min/mg
Decrease of Vmax of purified DGKα (DGKα [2]; in the context of ATP): greater than 50%
Decrease of Vmax of purified DGKα (DGKα [2]; in the context of DAG): greater than 50%
Vmax (ATP) (DGKα [2]; 2.0 mol% drug in liposomes): 12 ± 0.01 ^† nmol/min/mg
Vmax (DAG) (DGKα [2]; 2.0 mol% drug in liposomes): 11 ± 2 nmol/min/mg
IC50 (DGKα [3]): ~15 µM
Activity of DGKα, percent of control (DGKα [3]; 20 μM inhibitor, liposomes with dioleoyl DAG, cell homogenate): decreased by about half
Potency against DGKα with other DAG species (DGKα [3]; 20 μM, liposomes containing dioctanoyl or stearoyl arachidonoyl DAG): similarly potent
Activity of DGKβ, percent of control (DGKβ): not detectably inhibited
Activity of DGKδ, percent of control (DGKδ): not detectably inhibited
Activity of DGKι, percent of control (DGKι; 20 μM inhibitor, dioleoyl DAG liposomes, cell homogenate): not detectably inhibited
IC50 (DGKι; IC50 for DGKι, cell homogenate, 1 mM ATP, 10 mol% DAG): 55 to 65 µM and ~60 µM
IC50 for DGKι relative to IC50 for DGKα (DGKι; fold higher than IC50 for DGKα): 2–3 fold
Activity of DGKθ, percent of control (DGKθ): not detectably inhibited
Increase in phosphorylation of PKC downstream targets (PKC [1]; 40 μM, 30 min): about 2.5 fold
Activation of PKC (PKC [4]): activate PKC
Activation of PKC (PKC [5]): not in U251 cells
Adverse side effects [6]: few adverse side effects
Oral bioavailability [6]: orally bioavailable
half-life ([6]; in humans): approximately 40 hours

O=C(c1ccc(F)cc1)C1CCN(CCn2c(=O)[nH]c3ccccc3c2=O)CC1 [ketanserin]
IC50 (DGKα [2]): 264 µM
Effect on TCB-2-induced PKC activation (PKC [1]; 40 μM ketanserin co-treatment with 10 μM TCB-2 for 6 h): inhibited the ability of TCB-2 to activate PKC
Activation of PKC (PKC [1]; 40 μM ketanserin, 30 min): no activation of PKC was observed
Activation of PKC (PKC [4]): does not activate PKC
Activation of PKC (PKC [5]): does not activate PKC

O=c1c2ccccc2[nH]c(=S)n1CCN1CCC(=C(c2ccc(F)cc2)c2ccc(F)cc2)CC1 [R59949, 3-[2-(4-[bis-(4-fluorophenyl)methylene]-1-piperidinyl)ethyl]-2,3-dihydro-2-thioxo-4(1H)quinazolinone]
Ki (5-HT1A): 2 µM
inhibition at 10 µM (5-HT1A; read-out: Percent Inhibition of Binding 5-HT1A): 61.1%
inhibition at 10 µM (5-HT1B): 20.3%
Ki (5-HT1D [7]): 0.0645 µM
inhibition at 10 µM (5-HT1D [7]; read-out: Percent Inhibition of Binding 5-HT1D): 76.7%
Ki (5-HT2A [8]): 0.0092 µM
inhibition at 10 µM (5-HT2A [8]; read-out: Percent Inhibition of Binding 5-HT2A): 94.2%
Ki (5-HT2B [9]): 0.08 µM
inhibition at 10 µM (5-HT2B [9]; read-out: Percent Inhibition of Binding 5-HT2B): 96.9%
Ki (5-HT2C [10]): 0.046 µM
inhibition at 10 µM (5-HT2C [10]; read-out: Percent Inhibition of Binding 5-HT2C): 72.2%
inhibition at 10 µM (5-HT3): 0.7%
Ki (5-HT5A): 3.25 µM
inhibition at 10 µM (5-HT5A; read-out: Percent Inhibition of Binding 5-HT5A): 71.6%
Ki (5-HT6): 3.07 µM
inhibition at 10 µM (5-HT6; read-out: Percent Inhibition of Binding 5-HT6): 71.8%
Ki (5-HT7 [11]): 0.681 µM
inhibition at 10 µM (5-HT7 [11]; read-out: Percent Inhibition of Binding 5-HT7): 82.8%
inhibition at 10 µM (5-HT1D [12]): 136%
inhibition at 10 µM (5-HT2A [13]): 101%
inhibition at 10 µM (5-HT2B [14]): 99.4%
inhibition at 10 µM (5-HT2C [15]): 28.1%
inhibition at 10 µM (5-HT7 [16]): 32.9%
Agonist activity at 5-HTRs (5-HTRs): very low to no activity
